Data set [1] concerns Radical scavenging activity. The data set can be described thus: Antioxidant activity assessed as DPPH radical scavenging activity […]. Format: functional. The gist of the method:
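Shaken in the dark at room temperature for 30 min, then absorbance read at 517 nm. Negative control without compound. ED50 taken as the concentration scavenging 50% of DPPH radicals.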
On the technique in general: The DPPH test is a chemical assay of radical scavenging.

In data set [2] the test system is RAW264.7. The data set can be described thus: Inhibition of LPS-induced NO production in mouse RAW264.7 cells after 24 hrs at 20 ug/ml. The format is functional. More on the design: scale not given: the % may be the effect or the level left.
Data set [3] in a line: Cytotoxicity against mouse RAW264.7 cells assessed as cell viability at 20 ug/ml after 24 hrs by MTT assay. The format is cell-based. The settings on record: read-out: Activity. The gist of the method:
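Viability of RAW 264.7 cells measured by MTT after 24 h co-treatment with LPS (1000 ng/mL) and compound at 20 μg/mL. Compounds dissolved in DMSO and diluted in sterile PBS.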

Data set [4] concerns RAW264.7. The data set can be described thus: Inhibition of LPS-induced NO production in mouse RAW264.7 cells after 24 hrs. The format is functional, cell-based. Particulars: RAW264.7, 24 h.

A value given as a limit tells only on which side of the number the result lay.

A word on the IC50: it is the midpoint of a concentration-inhibition curve.

For `COc1cc2c(c(OC)c1O)[C@H]1c3c(cc(OC)c(O)c3OC)OC[C@@H](C2)[C@H]1CO[C@@H]1O[C@H](CO)[C@@H](O)[C@H](O)[C@H]1O`, the ED50 in data set [1] turned out to be 24.7 µM. The Activity in the data set on RAW264.7 [2] turned out to be 40.37%. For the same molecule, the viability at 24 h, 20 ug/ml in data set [3] is 110%.

On to `O=C1C=CC(O)(CCO[C@@H]2O[C@H](COC(=O)/C=C/c3ccc(O)cc3)[C@@H](O)[C@H](O)[C@H]2O)C=C1`, for which the ED50 in data set [1] is greater than 100 µM.

With `O=c1c(O)c(-c2ccc(O)c(O)c2)oc2cc(O)cc(O)c12` [QUERCETIN], the IC50 in the data set on RAW264.7 [4] amounted to 1300 nM.

For the molecule `O=c1c(O[C@@H]2OC[C@H](O)[C@H](O)[C@H]2O)coc2cc(O)cc(O)c12`, the ED50 in data set [1] came out at 133 µM. This molecule returned an Activity with RAW264.7 [2] of 38.07%. Moreover, the viability at 24 h, 20 ug/ml in data set [3] worked out at 106%.

`COc1cc([C@H]2c3cc(O)c(OC)cc3C[C@@H](CO)[C@@H]2CO[C@@H]2O[C@@H](C)[C@H](O)[C@@H](O)[C@H]2O)ccc1O` [AVICULIN]: in data set [1], the ED50 is 44.8 µM. Also, the Activity in the data set on RAW264.7 [2] is reported as 39.68%. In addition, the viability at 24 h, 20 ug/ml in data set [3] was found to be 112%.

For the molecule `O=C(/C=C/c1ccc(O)cc1)OC[C@H]1O[C@@H](OCCc2ccc(O)c(O)c2)[C@H](O)[C@@H](O)[C@@H]1O`, in data set [1], the ED50 came out at 33 µM.

`COc1ccc(O[C@@H]2O[C@H](CO)[C@@H](O)[C@H](O)[C@H]2O)cc1OC`: the ED50 in data set [1] was greater than 100 µM.

As to `COc1cc(CCO)cc(OC)c1O[C@@H]1O[C@H](CO)[C@@H](O)[C@H](O)[C@H]1O`, the ED50 in data set [1] was greater than 100 µM.

`O=C1c2c(O)cc(O)cc2OC(c2ccc(O)c(O)c2)C1O[C@@H]1OC[C@@H](O)[C@H](O)[C@H]1O` (single isomer, unassigned): in data set [1], the ED50 came to 25.2 µM. The molecule further returned an Activity in the data set with RAW264.7 [2] of 37.84%. The viability at 24 h, 20 ug/ml in data set [3] amounted to 107%.

In the case of `O=C1c2c(O)cc(O)cc2O[C@H](c2ccc(O)c(O)c2)[C@H]1O[C@@H]1O[C@H](CO)[C@@H](O)[C@H](O)[C@H]1O`, the ED50 in data set [1] turned out to be 33.5 µM. Also, the Activity with RAW264.7 [2] came to 35.55%. The viability at 24 h, 20 ug/ml in data set [3] came to 101%.

`COc1cc(CCCO)cc(OC)c1O[C@@H]1O[C@H](CO)[C@@H](O)[C@H](O)[C@H]1O`: the ED50 in data set [1] was greater than 100 µM.

For `O=C1c2c(O)cc(O)cc2O[C@@H](c2ccc(O)c(O)c2)[C@H]1O[C@@H]1OC[C@@H](O)[C@H](O)[C@H]1O`, in data set [1], the ED50 turned out to be 26.5 µM. This molecule returned an Activity in the data set on RAW264.7 [2] of 36.7%. Also, the viability at 24 h, 20 ug/ml in data set [3] was found to be 102%.

Regarding `O=c1c(O[C@@H]2O[C@H](CO)[C@@H](O)[C@H](O)[C@H]2O)coc2cc(O)cc(O)c12`, in data set [1], the ED50 was greater than 100 µM. The molecule further displayed an Activity in the data set on RAW264.7 [2] of 53.79%. In data set [3], the viability at 24 h, 20 ug/ml came to 105%.

In the case of `COc1cc(O[C@@H]2O[C@H](CO)[C@@H](O)[C@H](O)[C@H]2O)cc(O)c1OC`, the ED50 in data set [1] was greater than 100 µM.

With `C=C(C)[C@@H]1CC[C@]2(C(=O)O)CC[C@]3(C)[C@H](CC[C@@H]4[C@@]5(C)CC[C@H](O)C(C)(C)[C@@H]5CC[C@]43C)[C@@H]12` [BETULINIC ACID], the ED50 in data set [1] is greater than 100 µM. This molecule also displayed an Activity in the data set with RAW264.7 [2] of 56.19%. The viability at 24 h, 20 ug/ml in data set [3] came out at 60.3%.

As for `O=c1c(O[C@@H]2OC[C@@H](O)[C@H](O)[C@H]2O)coc2cc(O)cc(O)c12`, the ED50 in data set [1] was greater than 100 µM. The same molecule came in with an Activity with RAW264.7 [2] of 36.24%. Further, in data set [3], the viability at 24 h, 20 ug/ml amounted to 102%.

`O=C1c2c(O)cc(O)cc2O[C@H](c2ccc(O)c(O)c2)[C@@H]1O[C@@H]1OC[C@@H](O)[C@H](O)[C@H]1O`: the ED50 in data set [1] was found to be 26.6 µM. Moreover, the Activity in the data set on RAW264.7 [2] stood at 35.32%. Besides, in data set [3], the viability at 24 h, 20 ug/ml was 108%.

Consider `O=C1O[C@H]2[C@H](O)[C@@H](O)[C@H](CO)O[C@@H]2c2c1cc(O)c(O)c2O`, for which the ED50 in data set [1] was greater than 100 µM.

For `COc1cc2c(c(OC)c1O)[C@@H]1c3c(cc(OC)c(O)c3OC)OC[C@H](C2)[C@@H]1CO[C@@H]1O[C@H](CO)[C@@H](O)[C@H](O)[C@H]1O`, in data set [1], the ED50 is 23.4 µM. The Activity with RAW264.7 [2] is given as 38.99%. For the same molecule, the viability at 24 h, 20 ug/ml in data set [3] came to 106%.

For `CC[C@H](CC[C@@H](C)[C@H]1CC[C@H]2[C@@H]3CC=C4C[C@@H](O[C@@H]5O[C@H](CO)[C@@H](O)[C@H](O)[C@H]5O)CC[C@]4(C)[C@H]3CC[C@]12C)C(C)C`, in data set [1], the ED50 is greater than 100 µM.

`O=C1c2c(O)cc(O)cc2O[C@H](c2ccc(O)c(O)c2)[C@H]1O[C@@H]1OC[C@@H](O)[C@H](O)[C@H]1O`: the ED50 in data set [1] came out at 30.4 µM. For the same molecule, the Activity in the data set on RAW264.7 [2] worked out at 33.26%. The viability at 24 h, 20 ug/ml in data set [3] was determined as 105%.

With `COc1cc([C@H]2c3c(cc(OC)c(O)c3OC)C[C@@H](CO[C@@H]3O[C@H](CO)[C@@H](O)[C@H](O)[C@H]3O)[C@@H]2CO)cc(OC)c1O`, in data set [1], the ED50 is 37.6 µM. Also, the Activity with RAW264.7 [2] was 39.22%. Also, the viability at 24 h, 20 ug/ml in data set [3] is 101%.

As for `Cc1c(C)c2c(c(C)c1O)CC[C@@](C)(CCC[C@H](C)CCC[C@H](C)CCCC(C)C)O2`, the ED50 in data set [1] was 27.2 µM.

`O=C1c2c(O)cc(O)cc2O[C@@H](c2ccc(O)c(O)c2)[C@@H]1O[C@@H]1O[C@H](CO)[C@@H](O)[C@H](O)[C@H]1O`: the ED50 in data set [1] was determined as 36.2 µM. In the data set on RAW264.7 [2], this molecule returned an Activity of 35.78%. In data set [3], the viability at 24 h, 20 ug/ml is 105%.

As to `COc1cc(CO)cc(OC)c1O[C@@H]1O[C@H](CO)[C@@H](O)[C@H](O)[C@H]1O`, the ED50 in data set [1] was greater than 100 µM.

On to `COc1cc([C@@H]2c3c(cc(OC)c(O)c3OC)C[C@H](CO)[C@H]2CO[C@@H]2O[C@H](CO)[C@@H](O)[C@H](O)[C@H]2O)cc(OC)c1O`, for which, in data set [1], the ED50 is 26.6 µM. In the data set on RAW264.7 [2], the Activity came to 38.76%. For the same molecule, the viability at 24 h, 20 ug/ml in data set [3] amounted to 104%.

`COc1cc(O[C@@H]2O[C@H](CO)[C@@H](O)[C@H](O)[C@H]2O)cc(OC)c1OC`: the ED50 in data set [1] was greater than 100 µM.

These data come from ChEMBL document CHEMBL2331325, “Antioxidant lignans and chromone glycosides from Eurya japonica” (J Nat Prod, 2013).
